Screens deposited in PubChem BioAssay by several laboratories.
Hits are enriched below; roughly 5.7% of the tested compounds scored in any of these assays.
SKKanGAS inh: inhibitors of SKKanGAS S. pyogenes growth in kanamycin (SK-promoter or general growth effect) | BacTiter-Glo, 6 h | inhibition, % at 7.5 µM | 300,000 tested, 1.3% active;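 active = mean replicate score, as percent of positive control median, at least 50; inconclusive = mean below 50 but one replicate at or above 50; inactive = mean and every replicate below 50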;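 note: strain carries kanamycin resistance gene driven by streptokinase promoter and grows in 40 µg/ml kanamycin; loss of luminescence reflects streptokinase promoter inhibition or plain growth inhibition; 0% = median of DMSO wells and 100% = positive control at its reference dose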
CSC inhib: cancer stem cell inhibition | cancer stem cell-like cells viability, luminescence | inhibition, % at 7.5 µM | 300,000 tested, 1.1% active | AID 2717; in the data active = inhibition above about 75%; inconclusive = no clear call, values can overlap the other calls; tested in HMLE shEcad cells
Beta cell apopt: beta cell apoptosis inhibition; 300,000 tested, 0.8% active; protection from apoptosis, % (no concentration beside the values); INS-1E cytokine-induced death, ATP luminescence, 48 h; percent of positive-control rescue, neutral wells zero;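 active = Every replicate reaches about 75%, or at least half do and their mean reaches it too, limit read from the data; inconclusive = At least half of replicates reach the limit but their mean does not; inactive = Under half of replicates reach the limit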;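 note: 0% = cytokine-treated negative control wells and 100% = positive control rescue; higher means more ATP so stronger rescue from cytokine killing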
T cruzi repl: T. cruzi replication inhibition; T. cruzi beta-gal in NIH3T3, luminescence, 90 h; inhibition, % (no concentration beside the values); 300,000 tested, 1.4% active; AID 1885;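 active = mean inhibition across valid replicates above about 55%, limit read from the data; inconclusive = mean below that limit but half or more replicates reach it; inactive = mean below it, under half of replicates reach it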;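 note: signal also drops with host cell toxicity which is not excluded here; 0% = plate median of DMSO wells and 100% = zero luminescence signal; higher percent means less beta-gal luminescence so fewer parasites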
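Incubation – ≥90 h infection period, 3 h prior cell attachment · System – NIH/3T3 fibroblasts plus reporter T. cruzi · Doses – compound pinned at 50 nL/well, DMSO · Read-out basis – percent inhibition of parasite-derived β-gal signal · Signal – luminescent β-galactosidase signal after 60 min lysis · Also added – 5000 T. cruzi trypomastigotes/well · Medium – Low-serum DMEM with 2% FBS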
Calb FLC: affects C. albicans growth with fluconazole | C. albicans CaCi-2 (fluconazole-resistant clinical isolate) + fluconazole, Alamar Blue growth, 48 h | growth inhibition, % (no concentration beside the values) | 300,000 tested, 0.57% active;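 active = growth inhibition above about 58% in most replicates, limit read from the data, passing the limit was not always enough; inconclusive = exactly half the replicates above a set limit; inactive = most replicates below a set limit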;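 note: all wells also contain fluconazole at 8 µg/ml as a sub-toxic cotreatment; 0% = median of DMSO wells and 100% = median of geldanamycin control wells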
Mdm2-MdmX inh: inhibitors of human Mdm2/MdmX interaction. O15151+Q00987. SaOS-2 split-luciferase Mdm2/MdmX complementation, luminescence. inhibition, % at 8 µM. 330,000 tested, 3% active. AID 485346;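 active = inhibition of at least 50% at 8 µM in the primary screen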
Target sequence (O15151 whole entry, looked up): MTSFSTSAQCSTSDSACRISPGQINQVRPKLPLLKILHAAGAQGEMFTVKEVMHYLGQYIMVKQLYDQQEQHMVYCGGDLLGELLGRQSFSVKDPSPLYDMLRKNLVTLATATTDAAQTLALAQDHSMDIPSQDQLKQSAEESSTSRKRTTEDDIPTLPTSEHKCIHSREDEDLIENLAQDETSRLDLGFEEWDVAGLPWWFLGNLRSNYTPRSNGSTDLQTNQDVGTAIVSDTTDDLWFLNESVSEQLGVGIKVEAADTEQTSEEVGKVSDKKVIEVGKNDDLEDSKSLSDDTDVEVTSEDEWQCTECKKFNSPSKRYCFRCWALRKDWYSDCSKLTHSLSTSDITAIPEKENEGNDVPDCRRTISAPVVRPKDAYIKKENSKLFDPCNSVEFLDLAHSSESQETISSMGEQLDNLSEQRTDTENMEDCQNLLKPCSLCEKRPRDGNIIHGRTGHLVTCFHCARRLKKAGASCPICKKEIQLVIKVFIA
Target sequence (Q00987 whole entry, looked up): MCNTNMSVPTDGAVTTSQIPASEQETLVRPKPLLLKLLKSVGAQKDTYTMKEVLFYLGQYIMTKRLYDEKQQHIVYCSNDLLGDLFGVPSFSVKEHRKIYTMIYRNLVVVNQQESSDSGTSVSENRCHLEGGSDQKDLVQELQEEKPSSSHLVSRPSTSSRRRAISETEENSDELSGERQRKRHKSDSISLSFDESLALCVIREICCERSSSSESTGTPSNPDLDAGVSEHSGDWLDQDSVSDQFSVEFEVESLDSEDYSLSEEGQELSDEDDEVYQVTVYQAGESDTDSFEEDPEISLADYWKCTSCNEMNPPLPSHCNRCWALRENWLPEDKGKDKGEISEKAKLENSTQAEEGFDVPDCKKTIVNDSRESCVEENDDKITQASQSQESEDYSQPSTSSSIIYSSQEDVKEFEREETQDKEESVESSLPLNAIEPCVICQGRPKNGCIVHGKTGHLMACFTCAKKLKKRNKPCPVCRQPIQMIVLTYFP
Mdm2-MdmX conf: confirmation of human Mdm2/MdmX interaction inhibitors. shares compounds with Mdm2-MdmX inh. Mdm2-MdmX binding, luminescent assay. inhibition, % at 8 µM. 10,000 tested, 55% active. AID 489028; in the data active = inhibition above about 40%
FLuc counter: full-length luciferase inhibition in Mdm2/MdmX counter-screen. shares compounds with Mdm2-MdmX inh. SaOS-2 full-length luciferase counterscreen, luminescence. inhibition, % at 8 µM. 6,200 tested, 77% active. AID 504607;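 active = mean inhibition at 8 µM reaching about 37%, which flags the compound as non-specific, limit read from the data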;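 note: p53-null SaOS-2 cells with luciferase driven by a doxycycline-inducible promoter; compound on cells about two nights before reading with doxycycline added after day one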
An asterisk follows results filed as active.

CCOc1nc(-c2ccccc2)c2cc(Br)ccc2n1 was read as SKKanGAS inh -2, CSC inhib -14, Beta cell apopt -1, T cruzi repl 2, Calb FLC -3 and Mdm2-MdmX inh -12.
For Cc1cc(/C=C2\SC(=Nc3ccc(F)cc3)NC2=O)c(C)n1-c1ccc(S(N)(=O)=O)cc1 the results were SKKanGAS inh 61*, CSC inhib 52, Beta cell apopt 18, T cruzi repl 5, Calb FLC 1, Mdm2-MdmX inh 61*, Mdm2-MdmX conf 47* and FLuc counter 59*.
Screening CC[C@]12c3[nH]c4ccccc4c3CCN1C(=O)C(CC(=O)NCCC1=CCCCC1)C[C@@H]2C(=O)N1CCN(C(=O)C2CC2)CC1 (stereo partly drawn) returned Beta cell apopt -9 and Mdm2-MdmX inh -1.
Cc1cc(C)c(OCC(=O)NCC2COc3ccccc3O2)c(C)c1 (stereo not drawn) was read as Beta cell apopt 4 and Mdm2-MdmX inh 17.
C=C(C)C(=O)OC1(C(F)(F)F)Oc2cc(C)ccc2NC1=O (stereo not drawn) was read as SKKanGAS inh -5, CSC inhib 70, Beta cell apopt 33, T cruzi repl -9, Calb FLC 7, Mdm2-MdmX inh 100*, Mdm2-MdmX conf 61* and FLuc counter 16.
Screening NC(=S)N=Nc1c(O)n(Cc2ccccc2)c2ccccc12 returned SKKanGAS inh 3, CSC inhib -2, Beta cell apopt 6, T cruzi repl 41, Calb FLC -10 and Mdm2-MdmX inh 28.
`COc1cc(NC(=O)c2cccs2)c(C(=O)OCC(=O)NCc2ccccc2)cc1OC` gave SKKanGAS inh 20, CSC inhib 52, Beta cell apopt 41, T cruzi repl -4, Calb FLC 8, Mdm2-MdmX inh 58* and Mdm2-MdmX conf 16.
Screening Cc1nn(-c2ccccc2)c2nc(-c3ccncc3)cc(C(=O)NCc3ccco3)c12 returned SKKanGAS inh 4, CSC inhib 6, T cruzi repl 36, Calb FLC 29 and Mdm2-MdmX inh 38.
COc1ccc(C(NC(=O)C(C)C)c2ccc3cccnc3c2O)cc1 (stereo not drawn) was read as SKKanGAS inh 55*, CSC inhib 104*, Beta cell apopt 104*, T cruzi repl 54, Calb FLC 86*, Mdm2-MdmX inh 77*, Mdm2-MdmX conf 83* and FLuc counter 29.
Cn1ccnc1C(OC(=O)c1ccccc1)C(F)(F)F (stereo not drawn) was read as SKKanGAS inh 0, CSC inhib -9, Beta cell apopt -5, T cruzi repl 12, Calb FLC -2 and Mdm2-MdmX inh 13.
O=C(O)c1cccc(Nc2nc(N3CCOCC3)nc(N3CCOCC3)n2)c1 was read as SKKanGAS inh 2, CSC inhib -4, Beta cell apopt -13, T cruzi repl -7, Calb FLC 2 and Mdm2-MdmX inh 8.
For COc1cc2c(cc1Cl)/C(=C\CCN(C)C)c1ccccc1S2 the results were SKKanGAS inh 5, CSC inhib 27, Beta cell apopt 8, T cruzi repl 46, Calb FLC -38 and Mdm2-MdmX inh 47.
For CC(=O)OCCCNc1cc(Sc2nc3ccccc3s2)c2nonc2c1[N+](=O)[O-] the results were SKKanGAS inh 91*, CSC inhib 76*, Beta cell apopt -5, T cruzi repl 69*, Calb FLC 16, Mdm2-MdmX inh 100*, Mdm2-MdmX conf 77* and FLuc counter 52*.
Screening O=C(c1cc(-c2cccs2)nn1-c1ccccc1)N1CCN(S(=O)(=O)c2ccccc2)CC1 returned SKKanGAS inh -3, CSC inhib 53, Beta cell apopt 8, T cruzi repl 13, Calb FLC 12, Mdm2-MdmX inh 55*, Mdm2-MdmX conf 38 and FLuc counter 92*.
`CC(Oc1ccccc1F)C(=O)NNC(=O)CC(C)c1ccccc1` (stereo not drawn) gave SKKanGAS inh -14, CSC inhib -8, Beta cell apopt 2, T cruzi repl 1, Calb FLC 3 and Mdm2-MdmX inh -19.
O=C(NNC1=C(C(=O)C(F)(F)F)CCC1)c1ccc(Cl)cc1 was read as SKKanGAS inh 101*, CSC inhib 82*, Beta cell apopt 9, T cruzi repl 3, Calb FLC 109*, Mdm2-MdmX inh 52*, Mdm2-MdmX conf 55* and FLuc counter 76*.
For Cc1nn(CC(=O)NCc2cccc3ccccc23)c(=O)c2ccccc12 the results were SKKanGAS inh -8, CSC inhib 27, Beta cell apopt 0, T cruzi repl 4, Calb FLC -6, Mdm2-MdmX inh 85*, Mdm2-MdmX conf 48* and FLuc counter 64*.
CC1CCN(S(=O)(=O)c2ccc(NC(=O)CN3CCCC3)cc2)CC1 was read as SKKanGAS inh 18, CSC inhib 59, Beta cell apopt -5, T cruzi repl 25, Calb FLC -7 and Mdm2-MdmX inh 2.
Screening CC(=O)Nc1cccc(NC(=O)CSc2nc(C3CC3)nc3ccccc23)c1 returned SKKanGAS inh -6, Beta cell apopt 22, T cruzi repl -16, Calb FLC -1, Mdm2-MdmX inh 72*, Mdm2-MdmX conf 58* and FLuc counter 44*.
Screening Cn1c(/C=C/c2ccc(Cl)cc2Cl)c([N+](=O)[O-])c(=O)n(C)c1=O returned SKKanGAS inh 2, CSC inhib 28, Beta cell apopt 2, T cruzi repl 9, Calb FLC 0, Mdm2-MdmX inh 100*, Mdm2-MdmX conf 76* and FLuc counter 11.
Screening O=C(Nc1ccc(N2CCCC2)cc1)c1ccc([N+](=O)[O-])cc1Cl returned SKKanGAS inh 2, CSC inhib 0, Beta cell apopt -3, T cruzi repl 21, Calb FLC -20 and Mdm2-MdmX inh -16.
`COc1ccc(OC)c(C=NNC(=O)c2ccc(NS(=O)(=O)c3cccs3)cc2)c1` gave CSC inhib -10, Beta cell apopt 1 and Mdm2-MdmX inh -13.
`Cc1ccc(C2=NN(C(=O)CCl)C(c3cccs3)C2)o1` (stereo not drawn) gave SKKanGAS inh 4, Beta cell apopt -24, T cruzi repl 0, Calb FLC 13, Mdm2-MdmX inh 100*, Mdm2-MdmX conf 100* and FLuc counter 51*.
CC(C)C(=O)Nc1ccc(C(=O)N/N=C/c2cc(Br)cc(Br)c2O)cc1 was read as SKKanGAS inh 68*, CSC inhib 84*, Beta cell apopt 79*, T cruzi repl 11, Calb FLC -14, Mdm2-MdmX inh 66* and Mdm2-MdmX conf 22.
`CCOC(=O)Cn1c(=NC(=O)c2nc3ccccc3s2)sc2cc(S(N)(=O)=O)ccc21` gave SKKanGAS inh 14, CSC inhib -14, Beta cell apopt 16, T cruzi repl 2, Calb FLC -3, Mdm2-MdmX inh 63* and Mdm2-MdmX conf 18.
`CCCc1nc(SCC(=O)N2CCCc3ccccc32)c2c(=O)n(C)c(=O)n(C)c2n1` gave SKKanGAS inh 20, CSC inhib 7, Beta cell apopt 11, T cruzi repl 37, Calb FLC -5 and Mdm2-MdmX inh 43.
